These results are taken from PubChem BioAssay.

Calls of active or inactive are those of the source.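 The calls were made as follows, unless noted: active = viability at or under a set limit in both replicates, limit being median viability minus 3 SD (cut at about 48% in these data, passing the limit was not always enough); inconclusive = at or under the limit in just one replicate; inactive = at or above the limit in both replicates.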

Assay [1] can be described thus: Her2 expression decrease, cell viability multiplex – SKBR3 breast tumor cells, AlphaScreen, ATP viability, primary screen (AID 461;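 active = Her2 level under about 52% in both replicate screens, with viability over 70% of control, limit read from the data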;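 as to Her2 level: lower value means less Her2 protein in the cells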;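 as to viability: percent of carrier control wells set as 100% viability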). Particulars: SKBR3 Her2 protein level, 18-24 h, measured here: SKBR3 viability, ATP luminescence, at 10 µM. For orientation: In Alpha technology, singlet oxygen from a donor bead excites a nearby acceptor bead.
The target in assay [2] is Receptor tyrosine-protein kinase erbB-2 (Homo sapiens) (UniProt P04626). The description is as above. To be noted: 18-24 h, at 10 µM, stronger effect = lower value.
The nature of assay [3]: reduced viability of SK-BR-3 breast cancer cells – cell-based, 24 h, human, pilot screen (AID 572;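 active = viability at or below 10% of carrier control in both of two separate runs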;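 also: compound exposure lasted between 18 and 24 h rather than exactly 24 h; 100% = carrier-treated control wells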). To be noted: SK-BR-3 viability, CellTiter-Glo luminescence, at 10 µM, stronger effect = lower value. Background: Cellular ATP, detected with luciferase, serves as a proxy for viable cell number.
Assay [4] can be described thus: HUVEC growth inhibition – cell-based, human, primary screen (AID 575;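 active = viability at or below 30% in both replicate assays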;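 also: 100% = median of untreated cell wells with 0.1% DMSO on each plate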). To be noted: HUVEC proliferation, CellTiter-Glo luminescence, 72 h; at 10 µM; stronger effect = lower value. In a few lines: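 Assay system: primary human umbilical vein endothelial cells / Buffer or medium: endothelial basal medium with 2% FBS plus growth supplements / Compound dosing: one dose, 10 µM final, 0.1% DMSO / Timing: 72 h treatment at 37 °C / Signal: CTG luminescence / Benchmarks: 32 DMSO-only cell-control wells (high), 32 MePR drug-control wells (low) per plate / Plate: collagen-coated 384-well format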

Assay [5] is described as follows: H69AR cell proliferation blockers – human, duplicate replicates, primary screen (AID 580).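 Also: 100% = mean luminescence of untreated wells and 0% = no signal.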 Particulars: H69AR lung tumor cells viability, ATP luminescence, 72 h; at 10 µM; stronger effect = lower value.
A short description of assay [6]: MRP1 drug-resistance reversers in H69AR cells – cell-based, doxorubicin co-treatment, pilot screen (AID 601;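 active = viability loss from added drug above about 55%, and viability with drug at most 40%, in both replicates, limit read from the data, passing the limit was not always enough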). To be noted: CellTiter-Glo, 72 h, at 10 µM; for differential viability (reversal): stronger effect = higher value.
Assay [7] in a line: yeast transport mutant growth inhibition pilot in 384-well plates, post-Golgi transport modulator project (AID 636; in the data active = inhibition above about 31%). To be noted: absorbance 615 nm, about 18 h, stronger effect = higher value.
Assay [8] can be described thus: growth suppression of yeast trafficking mutant, preliminary HTS, modulators of trafficking downstream of Golgi apparatus project, 1536-format plate, OD 615 nm (AID 637; in the data active = inhibition above about 30%). To be noted: yeast transport mutant growth, absorbance 615 nm, 18 h; stronger effect = higher value.
The mark [9] stands for this setting: H69AR cells + 2 uM doxorubicin, measured here: viability with 2 uM doxorubicin, stronger effect = lower value.
The mark [10] stands for this setting: H69AR cells, compound alone cytotoxicity.

Receptor tyrosine-protein kinase erbB-2 (Homo sapiens), sequence (P04626 whole entry, looked up): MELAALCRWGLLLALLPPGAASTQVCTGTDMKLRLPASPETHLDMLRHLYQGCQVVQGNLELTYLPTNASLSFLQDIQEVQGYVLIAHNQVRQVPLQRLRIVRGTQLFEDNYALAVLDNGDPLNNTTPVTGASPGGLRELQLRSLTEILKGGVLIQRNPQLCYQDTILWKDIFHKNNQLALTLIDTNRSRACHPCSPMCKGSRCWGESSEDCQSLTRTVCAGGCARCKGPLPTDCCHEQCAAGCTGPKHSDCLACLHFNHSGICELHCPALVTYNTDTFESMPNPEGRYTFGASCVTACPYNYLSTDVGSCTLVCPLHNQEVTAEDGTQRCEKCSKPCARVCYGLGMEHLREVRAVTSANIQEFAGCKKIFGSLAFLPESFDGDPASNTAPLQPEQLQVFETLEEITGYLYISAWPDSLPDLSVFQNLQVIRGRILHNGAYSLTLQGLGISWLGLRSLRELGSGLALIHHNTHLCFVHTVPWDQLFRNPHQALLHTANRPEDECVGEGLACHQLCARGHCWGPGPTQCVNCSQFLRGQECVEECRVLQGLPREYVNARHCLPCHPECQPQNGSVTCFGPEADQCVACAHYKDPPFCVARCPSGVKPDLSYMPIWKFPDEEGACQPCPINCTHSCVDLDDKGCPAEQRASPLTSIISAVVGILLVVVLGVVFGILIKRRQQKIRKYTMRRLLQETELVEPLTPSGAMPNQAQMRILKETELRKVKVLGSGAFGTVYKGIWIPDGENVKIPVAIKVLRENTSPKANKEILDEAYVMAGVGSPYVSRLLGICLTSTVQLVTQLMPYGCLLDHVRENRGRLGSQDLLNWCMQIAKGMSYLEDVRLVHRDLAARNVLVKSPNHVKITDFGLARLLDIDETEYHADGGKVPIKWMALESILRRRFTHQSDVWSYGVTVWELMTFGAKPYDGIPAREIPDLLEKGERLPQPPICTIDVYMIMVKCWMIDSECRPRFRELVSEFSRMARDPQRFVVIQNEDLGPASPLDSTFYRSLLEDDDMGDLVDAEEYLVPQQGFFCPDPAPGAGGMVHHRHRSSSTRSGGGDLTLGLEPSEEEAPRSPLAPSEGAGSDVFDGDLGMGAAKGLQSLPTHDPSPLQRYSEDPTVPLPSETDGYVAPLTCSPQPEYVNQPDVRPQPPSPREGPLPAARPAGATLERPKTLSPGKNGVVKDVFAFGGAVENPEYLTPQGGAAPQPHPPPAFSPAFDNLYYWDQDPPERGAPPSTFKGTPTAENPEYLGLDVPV

For orientation: viability means a read-out of living cells in per cent, often relative to untreated cells. Usually inhibition stands for the relative decrease from the control value, in per cent. Regarding `O=S(=O)(NCc1ccccc1)c1ccc2c(c1)OCCO2`, the viability was 124% in assay [1]; 124% (inactive) in assay [3]; 97.1% (inactive) in assay [4]; 76.8% (inactive) in assay [5]; 84.2% in assay [6] (setting [9]); 76.8% in assay [6] (setting [10]). Also, in assay [2], the Her2 level is 110% (inactive). Further, the differential viability (reversal) in assay [6] (H69AR cells + 2 uM doxorubicin) is -7.4% (inactive). Moreover, the inhibition was -3.9% (inactive) in assay [7] and -2.7% (inactive) in assay [8].

In the case of `COc1ccc(OC)c(NC(=O)CS(=O)(=O)Cc2nc(-c3ccccc3C)oc2C)c1`, the viability in assay [1] was 97.5%; in assay [3] it was 97.5% (inactive); in assay [4], 66.1% (inactive); in assay [5], 94.4% (inactive); in assay [6] (setting [9]) it was 96.6%; in assay [6] (setting [10]), 94.4%. Also, in assay [2], the Her2 level was 97.5% (inactive). In assay [6] (H69AR cells + 2 uM doxorubicin), the differential viability (reversal) is -2.23% (inactive). The figures for the inhibition in assay [7] and in assay [8] were -2.8% (inactive) and 6.83% (inactive), respectively.

For `O=C(C1CCN(S(=O)(=O)N2CCC3(CC2)OCCO3)CC1)N1CCOCC1`, the viability in assay [1] was 98%; in assay [3], 98% (inactive); in assay [4], 99.4% (inactive); in assay [5], 94.1% (inactive); in assay [6] (setting [9]), 90.3%; in assay [6] (setting [10]) it was 94.1%. The Her2 level in assay [2] was 114% (inactive). Besides, the differential viability (reversal) in assay [6] (H69AR cells + 2 uM doxorubicin) was 3.86% (inactive). In addition, the inhibition in assay [7] is 0.92% (inactive); in assay [8] it was 7.38% (inactive).

For the molecule `Cc1nc(SCC(=O)N2CCC(C(N)=O)CC2)n[nH]1`, the viability is 94.5% in assay [1]; 94.5% (inactive) in assay [3]; 109% (inactive) in assay [4]; 95.5% (inactive) in assay [5]; 91.6% in assay [6] (setting [9]); 95.5% in assay [6] (setting [10]). In addition, in assay [2], the Her2 level was 108% (inactive). In addition, the differential viability (reversal) in assay [6] (H69AR cells + 2 uM doxorubicin) is 3.98% (inactive). Also, the results for the inhibition in assay [7] and in assay [8] were -6.32% (inactive) and 1.45% (inactive), respectively.

As to `CCCn1c(SCC(=O)N2CCN(c3ccccc3)CC2)nc2ccccc2c1=O`, the viability in assay [1] is 117%; in assay [3] it was 117% (inactive); in assay [4], 70.7% (inactive); in assay [5] it was 83.8% (inactive); in assay [6] (setting [9]), 83.8%; in assay [6] (setting [10]) it was 83.8%. The Her2 level in assay [2] is 90.5% (inactive). Besides, the differential viability (reversal) in assay [6] (H69AR cells + 2 uM doxorubicin) was 0.045% (inactive). The inhibition was 8.38% (inactive) in assay [7] and 32.7% (active) in assay [8].

Consider `CC(C)=CCCC(C)N(C=O)C(C)CCC=C(C)C` (stereo not given), for which the viability in assay [1] is 84.5%; in assay [3], 84.5% (inactive); in assay [4], 76.3% (inactive); in assay [5] it was 87.8% (inactive); in assay [6] (setting [9]) it was 80.7%; in assay [6] (setting [10]) it was 87.8%. Moreover, the Her2 level in assay [2] is 94% (inactive). Moreover, the differential viability (reversal) in assay [6] (H69AR cells + 2 uM doxorubicin) is 7.05% (inactive). The values for the inhibition in assay [7] and in assay [8] were -0.68% (inactive) and -2.7% (inactive), respectively.

Take `Cc1ccc(S(=O)(=O)Cc2ccc(C(=O)NCc3ccc4c(c3)OCO4)o2)cc1`: the viability is 98% in assay [1]; 98% (inactive) in assay [3]; 84.7% (inactive) in assay [4]; 94.1% (inactive) in assay [5]; 87.3% in assay [6] (setting [9]); 94.1% in assay [6] (setting [10]). In assay [2], the Her2 level was 84% (inactive). Moreover, the differential viability (reversal) in assay [6] (H69AR cells + 2 uM doxorubicin) was 6.79% (inactive). The inhibition in assay [7] is -3.29% (inactive); in assay [8], -4.76% (inactive).

As for `O=C(O)C1CC=CCC1C(=O)NCc1ccccc1` (stereo not given), the viability was 106% in assay [1]; 106% (inactive) in assay [3]; 91.1% (inactive) in assay [4]; 92.2% (inactive) in assay [5]; 96% in assay [6] (setting [9]); 92.2% in assay [6] (setting [10]). In addition, in assay [2], the Her2 level was 87% (inactive). In addition, in assay [6] (H69AR cells + 2 uM doxorubicin), the differential viability (reversal) was -3.77% (inactive). Further, the values for the inhibition in assay [7] and in assay [8] were -4.4% (inactive) and -2.38% (inactive), respectively.

For `COCCN(CC(=O)NCc1ccccc1)C(=O)CCC(=O)Nc1ccccn1`, the viability was 112% in assay [1]; 112% (inactive) in assay [3]; 103% (inactive) in assay [4]; 92.9% (inactive) in assay [5]; 91.5% in assay [6] (setting [9]); 92.9% in assay [6] (setting [10]). In addition, the Her2 level in assay [2] is 90.5% (inactive). Also, the differential viability (reversal) in assay [6] (H69AR cells + 2 uM doxorubicin) was 1.44% (inactive). Besides, the inhibition in assay [7] is -4.8% (inactive); in assay [8] it was 1.94% (inactive).

Take `COc1ccc(C)cc1NC(=O)CN(Cc1nnc(-c2ccc(Cl)cc2)o1)C1CCCC1`: the viability in assay [1] was 89%; in assay [3], 89% (inactive); in assay [4], 84.5% (inactive); in assay [5], 4.7% (active); in assay [6] (setting [9]), 38.6%; in assay [6] (setting [10]) it was 4.7%. Also, the Her2 level in assay [2] is 89.5% (inactive). Besides, the differential viability (reversal) in assay [6] (H69AR cells + 2 uM doxorubicin) is -33.9% (inactive). Also, the inhibition in assay [7] is -4.73% (inactive); in assay [8], -2.95% (inactive).

Regarding `Cc1ncoc1C(=O)Nc1ccccc1C(N)=O`, the viability in assay [1] was 104%; in assay [3], 104% (inactive); in assay [4] it was 106% (inactive); in assay [5] it was 102% (inactive); in assay [6] (setting [9]) it was 85.5%; in assay [6] (setting [10]), 102%. In addition, the Her2 level in assay [2] is 101% (inactive). Further, the differential viability (reversal) in assay [6] (H69AR cells + 2 uM doxorubicin) was 16.3% (inactive). In addition, the inhibition in assay [7] is -6.08% (inactive); in assay [8], -1% (inactive).

For the molecule `O=C(O)CN1C(=O)CNC1=O`, the viability in assay [1] is 98%; in assay [3], 98% (inactive); in assay [4], 99.2% (inactive); in assay [5], 97.6% (inactive); in assay [6] (setting [9]) it was 95.2%; in assay [6] (setting [10]) it was 97.6%. Moreover, the Her2 level in assay [2] was 93.5% (inactive). Besides, in assay [6] (H69AR cells + 2 uM doxorubicin), the differential viability (reversal) is 2.41% (inactive). In addition, the results for the inhibition in assay [7] and in assay [8] were -4.86% (inactive) and 7.21% (inactive), respectively.

In the case of `N#Cc1nc(COc2ccccc2)oc1NCCCn1ccnc1`, the viability in assay [1] is 104%; in assay [3], 104% (inactive); in assay [4], 96.5% (inactive); in assay [5], 112% (inactive); in assay [6] (setting [9]), 107%; in assay [6] (setting [10]), 112%. For the same molecule, the Her2 level in assay [2] was 103% (inactive). Moreover, the differential viability (reversal) in assay [6] (H69AR cells + 2 uM doxorubicin) was 5.22% (inactive). Besides, the inhibition in assay [7] was -0.39% (inactive); in assay [8], 5.56% (inactive).

`Cc1ccc(NC(=O)CN2CC(C)SC2=NC2CCCCC2)cc1` (stereo not given): the viability in assay [1] is 84.5%; in assay [3], 84.5% (inactive); in assay [4] it was 96% (inactive); in assay [5], 83.9% (inactive); in assay [6] (setting [9]), 83%; in assay [6] (setting [10]), 83.9%. Besides, the Her2 level in assay [2] was 113% (inactive). Moreover, in assay [6] (H69AR cells + 2 uM doxorubicin), the differential viability (reversal) was 0.935% (inactive). Moreover, the values for the inhibition in assay [7] and in assay [8] were -6.8% (inactive) and 1.94% (inactive), respectively.
